Data set [1] has as its system U-937. Kind of data set: Induction of cell death in p53 null human U937 cells at 1 to 4 uM after 24 hrs by annexin V-FITC/PI staining based flow cytometry. It is filed as functional. In a few lines: (§1)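 Human U937 AML cells (p53 null) in RPMI 1640 with 10% FBS, 2 mM L-glutamine, penicillin/streptomycin, 37 °C, 5% CO2. Exposed 24 h to compound alone or with SAHA; vehicle DMSO < 0.1% v/v. Annexin V-FITC/PI staining and flow cytometry, reported as % Annexin V+ cells. Three independent experiments in triplicate; one representative shown. EC50 taken as concentration giving 50% Annexin V+ cells versus vehicle.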

The test system of data set [2] is U-937. Kind of data set: Induction of apoptosis in p53 null human U937 cells at 1 uM after 24 hrs in presence of SAHA by annexin V-FITC/PI staining based flow cytometry. It is filed as functional. In a few lines:
(§2)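 Cells treated 24 h, single agents or SAHA+PL at 1:1 (each drug at the stated concentration). Annexin V-FITC/PI kit staining, then flow cytometry, reported as % Annexin V+ cells. Three independent experiments in triplicate, with data from one representative experiment. DMSO <0.1% vehicle control.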

The test system of data set [3] is MOLM-13. Kind of data set: Induction of apoptosis in human MOLM13 cells harboring wild type p53/FLT3-ITD mutant at 1 uM after 24 hrs in presence of SAHA by annexin V-FITC/PI staining based flow cytometry. It is filed as functional. Put shortly:
as §2
(In flow cytometry, cells or beads pass a laser one at a time.)

Data set [4] relates to MOLM-13. Kind of data set: Induction of apoptosis in human MOLM13 cells harboring wild type p53/FLT3-ITD mutant at 2 uM after 24 hrs in presence of SAHA by annexin V-FITC/PI staining based flow cytometry. It is filed as functional. Put shortly: as §2
The test system of data set [5] is MOLM-13. Kind of data set: Induction of apoptosis in human MOLM13 cells harboring wild type p53/FLT3-ITD mutant at 4 uM after 24 hrs in presence of SAHA by annexin V-FITC/PI staining based flow cytometry. In kind it is functional. Put shortly:
as §2

For data set [6], the system named is U-937. Kind of data set: Antiproliferative activity against p53 null human U937 cells after 72 hrs in presence of SAHA by MTT assay. Particulars: U-937, 72 h. In kind it is functional, cell-based. Put shortly:
(§3)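 AML cell lines grown in RPMI 1640 with 10% FBS (20% for MOLM-13), 2 mM L-glutamine and penicillin/streptomycin at 37 °C, 5% CO2. Ara-C-resistant HL-60 and CMK sublines came from stepwise cytarabine selection and were kept in 600 nM or 300 nM cytarabine respectively. Cells were treated 72 h. MTT 0.05 mg/mL, 3 h at 37 °C, DMSO solubilization, absorbance at 570 nm. IC50 given ± SEM.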
For orientation: Formazan colour is commonly taken as a measure of viable cells.

The subject of another data set is MV4-11. Kind of data set: Antiproliferative activity against human MV4-11 cells after 72 hrs in presence of SAHA by MTT assay. To be noted: MV4-11, 72 h. In kind it is functional, cell-based.
The subject of data set [7] is MOLM-13. Kind of data set: Antiproliferative activity against human MOLM13 cells harboring wild type p53/FLT3-ITD mutant after 72 hrs in presence of SAHA by MTT assay. Particulars: MOLM-13, 72 h. It is filed as functional, cell-based. In a few lines:
as §3

The species entered for the next data set is Homo sapiens. Kind of data set: Effect on SAHA-induced HDAC inhibition in p53 null human U937 cells assessed as hyper acetylation of histone H4 at 1 uM after 4 hrs by Western blot analysis. It is filed as cell-based. In a few lines: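 U937 cells treated at 1 μM for 4 h. Whole-cell lysates run on SDS-PAGE, transferred to PVDF and immunoblotted for acetyl-histone H4, histone H4, acetyl-α-tubulin and β-actin.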
A general note: A western blot detects proteins with antibodies after separation by electrophoresis.

The subject of data set [8] is U-937. Kind of data set: Cytotoxicity against p53 null human U937 cells assessed as decrease in cell viability at 0.5 to 5 uM after 24 hrs in presence of SAHA by MTT assay. In kind it is functional, cell-based. Put shortly: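 MCF-10A (DMEM/F12, 5% horse serum, hydrocortisone, cholera toxin, insulin, EGF) and U937 (RPMI 1640, 10% FBS) were exposed to 0.5–5 μM, alone or PL+SAHA 1:1, for 24 h. MTT 0.05 mg/mL, 3 h at 37 °C, DMSO solubilization, A570. Viability given as mean ± SD of four to six independent experiments. DMSO <0.1% vehicle control.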

The subject of data set [9] is U-937. Kind of data set: Effect on SAHA-induced DNA damage in p53 null human U937 cells assessed as increase in gammaH2AX expression level by measuring ratio of gammaH2AX to beta-actin level at 2 uM after 24 hrs by Western blot analysis relative to control. It is filed as functional. In a few lines: (§4)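 U937 cells treated 24 h, alone or PL+SAHA. Whole-cell lysates (protease/phosphatase inhibitors) immunoblotted for γH2AX, CHK1, RAD51, Bim and XIAP. Band densitometry normalised to β-actin, then expressed as fold change relative to the untreated control.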

Data set [10] has as its system U-937. Kind of data set: Effect on SAHA-induced DNA damage in p53 null human U937 cells assessed as decrease in Rad51 expression level by measuring ratio of Rad51 to beta-actin level at 2 uM after 24 hrs by Western blot analysis relative to control. It is filed as functional. In a few lines:
as §4

For data set [11], the system named is U-937. Kind of data set: Effect on SAHA-induced apoptosis in p53 null human U937 cells assessed as increase in Bim EL expression level by measuring ratio of Bim EL to beta-actin level at 2 uM after 24 hrs by Western blot analysis relative to control. In kind it is functional. In a few lines:
as §4

Data set [12] relates to U-937. Kind of data set: Upregulation of Rad51 protein expression in p53 null human U937 cells assessed as ratio of Rad51 to beta-actin level at 2 uM after 24 hrs by Western blot analysis relative to control.
Data set [13] deals with U-937. Kind of data set: Induction of apoptosis in p53 null human U937 cells assessed as PARP-1 cleavage after 24 hrs by Western blot analysis. In kind it is functional, cell-based. Put shortly:
(§5)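 U937 cells exposed for 24 h. Lysates with protease/phosphatase inhibitors were separated by SDS-PAGE, transferred to PVDF and probed for PARP and cleaved caspase-3, with β-actin as loading control.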

The test system of data set [14] is U-937. Kind of data set: Induction of cell death in p53 null human U937 cells after 24 hrs by annexin V-FITC/PI staining based flow cytometry. In kind it is functional. In a few lines: as §1
Data set [15] deals with U-937. Kind of data set: Induction of apoptosis in p53 null human U937 cells assessed as caspase 3 cleavage after 24 hrs by Western blot analysis. In kind it is functional, cell-based. Put shortly:
as §5

The test system of data set [16] is U-937. Kind of data set: Induction of apoptosis in p53 null human U937 cells at 1 uM after 24 hrs by annexin V-FITC/PI staining based flow cytometry. In kind it is functional. In a few lines:
as §2

For data set [17], the system named is MOLM-13. Kind of data set: Induction of apoptosis in human MOLM13 cells harboring wild type p53/FLT3-ITD mutant at 4 uM after 24 hrs by annexin V-FITC/PI staining based flow cytometry. It is filed as functional. In a few lines: as §2
For data set [18], the system named is U-937. Kind of data set: Induction of apoptosis in p53 null human U937 cells at 0.5 uM after 24 hrs by annexin V-FITC/PI staining based flow cytometry. In kind it is functional. Put shortly: as §2
For the next data set, the system named is MDA-MB-231. Kind of data set: Antiproliferative activity against human MDA-MB-231 cells after 24 hrs by MTT assay. It is filed as functional, cell-based. Particulars: MDA-MB-231, 24 h.
Data set [19] is described as follows: Chemical stability of the compound in pH 7.4 phosphate buffer at 50 uM incubated up to 4 hrs in absence of GSH by HPLC analysis. In kind it is physicochemical. Particulars: pH 7.4, 4 h. Put shortly: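 Compound at 50 μM incubated with or without 5 mM GSH in phosphate buffer pH 7.4 at 37 °C for up to 4 h. Mixtures analysed by HPLC with water/0.1% formic acid/10% methanol versus 0.1% formic acid in acetonitrile, 0.5 mL/min, 10–80% B gradient over 18 min.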

Data set [20] can be described thus: Stability of the compound in human U937 cell lysate at 50 uM incubated for 1.5 hrs in presence of GSH by HPLC analysis. In kind it is ADME, cell-based. Particulars: u-937, 1.5 h.

We go through two compounds from ChEMBL document CHEMBL4000155, “Synthesis and Antileukemic Activities of Piperlongumine and HDAC Inhibitor Hybrids against Acute Myeloid Leukemia Cells” (J Med Chem, 2016).

Calls of active or inactive are those of the source. The calls are words filed in the database; no cut-off is given here.

Regarding `COc1cc(/C=C/C(=O)N2CCC=CC2=O)cc(OC)c1OC` [PIPLARTINE], the result in the data set with U-937 [1] and in the data set on U-937 [8] was Active. The Activity is recorded as 6.2% in the data set with U-937 [2], 8% in the data set with MOLM-13 [3], 53.6% in the data set with MOLM-13 [4] and 77.5% with MOLM-13 [5]. Besides, the IC50 turned out to be 0.767 µM with U-937 [6], 0.289 µM with MV4-11 and 0.934 µM in the data set with MOLM-13 [7]. Moreover, the outcome in the data set filed under Homo sapiens was inactive. In addition, the Ratio worked out at 4.1 with U-937 [9], 0.9 in the data set on U-937 [10], 1.8 with U-937 [11] and 1.4 in the data set with U-937 [12].
`COc1cc(/C=C/C(=O)N2CCC=CC2=O)cc(OC)c1OCCCCCCC(=O)NO`: the Activity result in the data set with U-937 [13] is “Dose-dependent effect”; in the data set on U-937 [14] it was “Dose-dependent effect”; in the data set with U-937 [15], “Dose-dependent effect”; with U-937 [16], 13.7%; in the data set on MOLM-13 [17], 80.3%. The result with U-937 [18] was inactive. Besides, in the data set on MDA-MB-231, the IC50 amounted to 0.382 µM. The Stability entry is on record as “Stable” in data set [19] and “Unstable” in data set [20].

The IC50 is the concentration needed to halve the response being measured.
